Hits are enriched below; roughly 3.5% of the tested compounds scored in any of these assays.
RGS4 pot = RGS4 potentiation or activation; B-score at 10 µM; HEK293 M3R/inducible RGS4, carbachol calcium flux Fluo4; hits give low values; 0.92% of 310,000 active; AID 463111;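 active = B-score of the integrated calcium signal more than 4 SD below the library mean, with starting fluorescence not abnormally high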;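 note: negative B-score means reduced calcium response which marks RGS4 activation or potentiation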
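System: HEK293 FlpIn-TREx cells, stable M3R, doxycycline-inducible RGS4. Timing: overnight RGS4 induction, 30 min dye load 37 °C, 20 min compound RT. Also added: carbachol, ECmax concentration. Measured by: Fluo4 fluorescence kinetic imaging of calcium. Evaluation: integrated calcium ratio converted to B score.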
MrgX1 ag = activates human MrgX1 receptor signaling | Q96LB2 | MrgX1-HEK293 cells, Fluo-4 calcium fluorescence, agonist mode; hits give high values | B-score at 10 µM | 0.44% of 310,000 active;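 active = calcium response B-score plate-corrected fluorescence ratio at least 3 library SD, with starting fluorescence B-score inside 5 SD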
Target sequence (Q96LB2 whole entry, looked up): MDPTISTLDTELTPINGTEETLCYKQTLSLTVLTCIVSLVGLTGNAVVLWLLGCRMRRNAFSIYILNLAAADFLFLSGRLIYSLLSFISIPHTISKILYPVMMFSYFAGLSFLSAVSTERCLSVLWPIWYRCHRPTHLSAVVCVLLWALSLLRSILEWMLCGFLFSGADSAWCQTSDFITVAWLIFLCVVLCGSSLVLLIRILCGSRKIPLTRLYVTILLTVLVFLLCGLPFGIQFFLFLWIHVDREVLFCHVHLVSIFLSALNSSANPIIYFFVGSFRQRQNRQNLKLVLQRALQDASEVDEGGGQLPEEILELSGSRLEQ
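System – MrgX1-expressing HEK293 cells · Incubation – cells plated overnight, dye loaded 0.5 h 37 °C, 0.5 h room temperature · Technique – kinetic Fluo-4 NW fluorescence of intracellular calcium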
MrgX1 antag = antagonists of human MrgX1 receptor | Q96LB2 | MRGX1-HEK293 calcium flux, Fluo-4, BAM8-22 antagonism; hits give low values | B-score at 10 µM | 1.3% of 310,000 active | AID 588676;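 active = calcium-response B-score plate-corrected more than 3 library SD below zero, starting fluorescence within 5 deviations, no agonist response on first addition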;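 note: peak minus trough fluorescence over baseline after final BAM8-22 challenge near maximal dose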
MrgX1 allo act = human MrgX1 positive allosteric modulation, primary screen | Q96LB2 | MrgX1-HEK293, Fluo-4 calcium flux, FDSS; hits give high values | B-score at 10 µM | 0.63% of 310,000 active;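 active = plate-corrected calcium response at least 3 library SD above typical, normal starting fluorescence, not activating the receptor alone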;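 note: compound read alongside a low EC10 to EC30 dose of BAM8-22 agonist; peak minus trough fluorescence over baseline measured at the second addition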
RGS4 inh = inhibitors of human RGS4; AID 463165; P49798; HEK293 M3R/RGS4 inducible, Fluo-4 calcium flux; hits give high values; triggered by carbachol at its EC20; B-score at 10 µM; 0.45% of 310,000 active;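 active = B-score, a plate-corrected calcium signal, over three deviations above library mean, with baseline fluorescence within five deviations of library mean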;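 note: RGS4 expression induced by doxycycline in cells with stable M3 receptor; B-score is computed from the integrated fluorescence ratio over baseline after carbachol; higher B-score means a larger calcium signal and so more RGS4 inhibition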
Target sequence (P49798 whole entry, looked up): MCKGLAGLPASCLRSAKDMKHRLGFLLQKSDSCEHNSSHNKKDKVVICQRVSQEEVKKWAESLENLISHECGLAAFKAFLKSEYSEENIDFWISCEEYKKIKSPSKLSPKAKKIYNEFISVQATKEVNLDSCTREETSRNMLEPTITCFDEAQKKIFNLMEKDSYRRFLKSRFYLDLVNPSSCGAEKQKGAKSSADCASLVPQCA
RGS4 inh valid = validation of RGS4 inhibitors | shares compounds with RGS4 inh | HEK293 M3R/RGS4, carbachol calcium Fluo-4 fluorescence; carbachol added at its EC20; 0 = buffer wells, 100 = carbachol control | calcium response, % at 10 µM | 65% of 1,700 active;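 active = duplicate-averaged calcium response above the buffer-only control mean plus 5 SD of those controls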;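 note: integrated fluorescence ratio F max minus min over baseline F0; higher response in RGS4-induced cells means RGS4 inhibition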
M3R Ca ctr = non-induced cell nonspecific activity of RGS4 inhibitors. shares compounds with RGS4 inh. HEK293 M3R non-induced, carbachol calcium Fluo-4; submaximal (EC20) carbachol stimulus; buffer wells 0%, carbachol control wells 100%. activity (percent), % at 10 µM. 20% of 1,900 active. AID 493000; call rule not given here;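 note: RGS4 induction absent so cells express M3R without RGS4; higher means more calcium signal and flags a non-specific hit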
RGS4 inh ctr2 = second RGS4 inhibitor counter-screen in uninduced cells lacking carbachol | shares compounds with RGS4 inh | calcium response (agonist-mode artifact), % at 10 µM | HEK293 M3R/RGS4 non-induced, Fluo-4 calcium, no carbachol; normalised: buffer wells 0%, carbachol wells 100% | 22% of 1,900 active;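 active = duplicate-averaged calcium rise in uninduced cells above buffer wells' mean plus 5 SD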
* marks the source's active call; other numbers are inactive results; i = inactive; . = not tested or not shown.

SMILES	RGS4 pot	MrgX1 ag	MrgX1 antag	MrgX1 allo act	RGS4 inh	RGS4 inh valid	M3R Ca ctr	RGS4 inh ctr2
CC1CCN(C(=O)c2ccc3c(Cl)c4c(nc3c2)CCCC4)CC1	i	i	i	i	i	.	.	.
CCOC(=O)[C@@H]1[C@H]2COc3cc(OC)ccc3[C@@H]2N2C(=O)N(c3cccc(Cl)c3)C(=O)[C@]12C	i	i	i	i	i	i	i	i
COc1ccc(C2=NN(CN3C(=O)C(=O)c4ccccc43)C(c3ccc(OC)cc3)C2)cc1 (centres undefined)	i	i	i	i	i	.	35%*	i
O=C(N=C1SC2CS(=O)(=O)CC2N1Cc1ccccc1Cl)C1CCCO1 (centres undefined)	i	i	i	i	i	.	.	.
COc1ccc(-c2csc(NC(=O)c3ccco3)n2)cc1	i	i	i	i	i	i	i	i
COc1cc(C(C[N+](=O)[O-])c2c(N)n(C)c(=O)n(C)c2=O)ccc1O (centres undefined)	i	i	i	i	5.2*	20%*	i	8.0%*
Cc1ccc(NC(=O)c2ccc(Cl)cc2Cl)cc1O	i	i	i	i	i	.	.	.
O=c1ccc2cc(S(=O)(=O)Nc3ccc(Br)cc3)ccc2o1	i	i	i	i	i	.	.	.
CNc1nc2c(N)ncnc2n1[C@H]1O[C@@H](CO)[C@H](O)[C@@H]1O	i	i	i	i	6.8*	13%*	36%*	i
Cc1ccc(-c2c(C(=O)N/N=C/c3ccc(OC(C)C)cc3)nnn2-c2nonc2N)cc1	i	i	i	i	9*	28%*	43%*	i
COC(=O)c1sc(S(=O)(=O)N2CCC(C(N)=O)CC2)c(C(=O)OC)c1C	i	i	i	i	i	.	.	.
COc1ccc(C(=O)C2CCCN(C3Cc4ccccc4C3)C2)c(OC)c1 (centres undefined)	i	i	i	i	i	.	.	.
CCCC[N+](C)(C)CCC(=O)NC(C)(C)CS(=O)(=O)[O-]	i	i	i	i	i	.	.	.
O=c1c(Cl)c(Cl)cnn1Cc1nnc(-c2ccccc2Br)o1	i	.	.	.	72*	142%*	42%*	i
CN(C)CCCNC(=O)/C(=N\O)c1ccccc1	i	i	i	i	i	.	.	.
Nc1ncnc2c1ncn2C1OC(CO)C(O)C1N (centres undefined)	i	i	i	i	i	.	i	i
Cc1cc2cc(C=C(C#N)C#N)c(Cl)nc2cc1C	i	36*	i	i	5.9*	14%*	i	25%*
O=c1c(O)c(-c2ccc(O)cc2)oc2cc(O)cc(O)c12	i	i	i	i	i	.	i	i
O=C(Nc1nccs1)C1CC(=O)N(c2ccccc2)C1 (centres undefined)	i	i	i	i	i	.	.	.
C=CCNc1ncnc2c1ncn2C1OC(CO)C(O)C1O (centres undefined)	i	i	i	i	4.8*	18%*	67%*	i
CN(Cc1nc(-c2ccc3c(c2)OCO3)no1)CC1(N2CCOCC2)CCCCC1	i	i	i	i	i	.	.	.
Cc1cc(S(=O)(=O)Nc2ccc3cn[nH]c3c2)c(C)cc1Cl	i	i	i	i	15*	30%*	i	i
CCN1C(=O)CS/C1=N\S(=O)(=O)c1ccc(Cl)cc1	i	i	i	i	i	.	.	.
NC(=O)CC(NC(=O)Cc1ccc(Br)cc1)c1ccc(N2CCN(c3ccc(F)cc3)CC2)c([N+](=O)[O-])c1 (centres undefined)	i	i	i	i	i	.	.	.
COc1ccc(C(=O)NNC(=S)NC(=O)c2cccnc2)cc1	i	i	i	i	i	.	.	.
SMILES	RGS4 pot	MrgX1 ag	MrgX1 antag	MrgX1 allo act	RGS4 inh	RGS4 inh valid	M3R Ca ctr	RGS4 inh ctr2
Cc1cc(Cl)ccc1Nc1ncccc1C(N)=O	i	i	i	i	5.3*	12%*	i	i
Cc1ccc(-c2cn(-c3ccccc3)c(SCC(N)=O)n2)cc1C	i	i	i	i	4.7*	9.5%*	i	i
COc1ccc(-c2c(-c3ccc(OCC(=O)NN)cc3O)n[nH]c2C(F)(F)F)cc1	i	i	i	i	12*	28%*	29%*	i
O=C(/C=C/c1ccccc1)/C=C/c1ccccc1	i	i	i	i	6.3*	27%*	38%*	i
O=S(=O)(c1ccc(-c2ccon2)s1)N1CCCC1	i	i	i	i	i	.	.	.
COc1ccc(OC)c(C2C=C(C34CC5CC(CC(C5)C3)C4)NC(=S)N2)c1 (centres undefined)	i	i	i	i	8.8*	14%*	i	i
CCC1(CC)Cc2ccccc2-c2nc(NCCO)[nH]c(=O)c21	i	i	i	i	26*	101%*	84%*	i
Cc1cc(C)n(CC(O)Cn2c3ccc(Cl)cc3c3cc(Cl)ccc32)c(=O)n1 (centres undefined)	i	i	i	i	8*	25%*	i	i
COc1cc(/C=C2\COC/C(=C\c3cc(OC)c(OC)c(OC)c3)C2=O)cc(OC)c1OC	i	.	.	.	6.4*	20%*	i	i
O=C1/C(=C/c2ccc([N+](=O)[O-])cc2)C=C(c2ccccc2)N1c1ccccc1	i	i	i	i	i	i	i	i
CCOCCCNC(=O)c1ccc(N2CC3CC(C2)c2cccc(=O)n2C3)c(NC(=O)Nc2cccc(OC)c2)c1 (centres undefined)	i	i	i	i	i	.	.	.
O=Nc1c(O)n(Cc2ccc(Cl)c(Cl)c2)c2ccccc12	i	i	i	i	15*	16%*	39%*	i
Cc1ccc(CN(C)C(=O)COC(=O)CSc2ccc(C(N)=O)cc2[N+](=O)[O-])cc1	i	i	i	i	i	.	.	.
O=C(c1cc(Br)c[nH]1)N1CCSCC1	i	i	i	i	i	.	.	.
Nc1c(C(=O)O)cnc2c(-c3ccc(Cl)cc3)cnn12	i	i	i	i	7.7*	24%*	31%*	i

Bioassay records deposited in PubChem by Johns Hopkins Ion Channel Center.
